Results taken from publication PMC2929396 (Chemistry & biology, 2010).
pEC50, pIC50: −log10 of the molar value. Read-outs that look alike come from different tables or passages of the source. One block for each compound: values may come before it.

How the values were obtained:
[1] = tested on: P. falciparum; experiment: P. falciparum replication assay; type: cell-based, Plasmodium falciparum; settings: read-out: EC50Pot; standard 75 h replication assay, ring stage D10 parasites
In short: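 D10 parasites were synchronized by 70% Percoll schizont harvest, a 1 h invasion window and sorbitol. Ring-stage cultures (~2% parasitemia, 0.5% hematocrit) were treated with compound for ~75 h, until DMSO controls reached schizonts. Infected versus uninfected RBCs were counted by FACS. EC50Pot was fitted to a dose response curve.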

[2] = tested on: HFF cells; experiment: Cell toxicity, CellTiter-Glo; type: cell-based, human; settings: ATP production after 24 h treatment of HFF cells with 0.01–100 µM compound
In short: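 HFF cells were incubated 24 h with inhibitor (0.01–100 µM) or DMSO. Viability was read as ATP by CellTiter-Glo. EC50Tox was obtained by fitting the data to a dose response curve.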

[3] = tested on: NK65 P. berghei parasites; experiment: P. berghei mouse model of malaria, parasitemia; type: in vivo, Balb/c mice; settings: Figure S2
[4] = Compound toxicity and pharmacokinetics in mice; type: in vivo; settings: Figure S2
[5] = molecular target: T1, DPAP1 (Plasmodium falciparum, UniProt Q8IIJ9); experiment: DPAP1 specific fluorogenic assay; type: biochemical
T1 sequence (Q8IIJ9 370-599 limits assumed): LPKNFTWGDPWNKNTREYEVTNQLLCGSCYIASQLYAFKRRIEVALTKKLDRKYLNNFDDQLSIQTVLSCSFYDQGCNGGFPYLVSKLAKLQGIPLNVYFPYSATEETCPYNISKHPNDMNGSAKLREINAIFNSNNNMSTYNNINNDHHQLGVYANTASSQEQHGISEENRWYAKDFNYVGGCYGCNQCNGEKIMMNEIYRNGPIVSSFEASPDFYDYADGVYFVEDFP
T1 sequence (Q8IIJ9 28-209 limits assumed): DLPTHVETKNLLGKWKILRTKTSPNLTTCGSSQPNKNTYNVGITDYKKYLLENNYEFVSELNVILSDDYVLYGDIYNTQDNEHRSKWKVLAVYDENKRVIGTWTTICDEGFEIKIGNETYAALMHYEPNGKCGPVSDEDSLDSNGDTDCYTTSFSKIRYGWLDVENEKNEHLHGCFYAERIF
T1 sequence (Q8IIJ9 600-700 limits assumed): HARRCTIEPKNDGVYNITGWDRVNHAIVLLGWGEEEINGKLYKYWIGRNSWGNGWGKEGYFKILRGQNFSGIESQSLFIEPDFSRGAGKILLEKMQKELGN
In short: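 DPAP1 activity was assayed at 25 °C in pH 5.5 acetate buffer with 1% parasite lysate and 10 µM (Pro-Arg)2-Rho. Turnover was read for 5 min (ex 492/em 523 nm). Lysates were pretreated with inhibitor for set times (0.1–2 h). IC50 came from dose response fits. For ki, v/v0 relative to DMSO was fitted to a simple irreversible inhibitor model.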

[6] = molecular target: T1, DPAP1; type: biochemical
In short: (§1)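 Trophozoite or merozoite lysates, or intact schizonts, were used in acetate buffer (50 mM sodium acetate, 5 mM MgCl2, 5 mM DTT, pH 5.5). Lysates were preincubated 30 min with 10 µM inhibitor, then labeled 1 h. FY01 labeled DPAPs (fluorescent SDS-PAGE scan) and 125I-DCG04 labeled falcipains (autoradiography). Loss of band signal indicated inhibition, and IC50s came from quantified gel bands.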

[7] = tested on: P. falciparum; experiment: Replication assay after 1h treatment and washout; type: cell-based, Plasmodium falciparum; settings: 1h treatment at different life cycle stages
In short: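 Tightly synchronized parasites were exposed 1 h to inhibitor or DMSO at 1, 10, 18, 30, 38 or 46 h post-invasion. They were then washed 3× and cultured until progeny in DMSO controls reached schizonts (~80 h p.i.). Parasitemia was read by FACS from 3 independent measurements, reported as standard error.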

[8] = Stability after overnight incubation in mouse serum; type: in vitro ADME; settings: 37 °C
In short: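 Inhibitor was incubated overnight at 37 °C in mouse serum. Remaining potency was tested as the ability to block FY01 labeling of DPAP1 in parasite lysates, run before and after serum exposure.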

[9] = tested on: DPAP3; experiment: Competition assay with activity-based probe FY01, DPAP3 labeling; type: biochemical, Plasmodium falciparum; settings: parasite lysates
In short: as §1

[10] = tested on: FPs (FP2/3); experiment: Competition assay with activity-based probe 125I-DCG04, falcipain labeling; type: biochemical, Plasmodium falciparum; settings: parasite lysates
In short: as §1

[11] = tested on: P. falciparum; experiment: Phenotypic effects in Geimsa-stained thin blood smears; type: cell-based, Plasmodium falciparum; settings: schizonts treated 24 h
In short: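 Synchronous schizont-stage cultures were exposed to inhibitor for 24 h across increasing concentrations. Morphology was assessed on Giemsa-stained thin blood smears.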

[12] = ref personal communication, David Percival, Merck; cited from earlier work

pEC50 [1]: 4.35
Compound: CCCCC(C(=O)COc1c(F)c(F)cc(F)c1F)n1cc(C2(N)CCN(C(N)=O)CC2)nn1 (stereo not shown) [ML4154]
EC50Tox [2]: 30000 (5000) nM

Compound: CCC[C@H](N)C(=O)N[C@H](/C=C/S(=O)(=O)c1ccccc1)CCc1ccccc1 [JCP-410]
effect in vivo [3]: no effect | PK properties [4]: poor

pIC50 ([5]; read-out: IC50DPAP1,1h, 1h, lysates): 8.19 | pIC50 ([5]; read-out: IC50DPAP1,2h, 2h treatment of parasite lysates): 8.70 | second order rate constant of inhibition (ki) ([5]; trophozoite lysates incubated with inhibitor 0.1–2h): 35000 ± 3000 M⁻¹ s⁻¹ | block of DPAP1 labeling by ABP ([6]; lysates, 30 min with 10 µM inhibitor then 1h FY01): efficiently blocked labeling | selectivity towards DPAP1 over DPAP3 and the FPs ([6]; other papain fold cysteine proteases of P. falciparum): at least 1000 fold | pEC50 [1]: 8.55 | ability to inhibit DPAP1 after incubation in mouse serum [8]: lost virtually all of their activity
Compound: C[C@H](N)C(=O)N[C@@H](Cc1ccc(I)cc1)C(=O)C=[N+]=[N-] [Ala-4(I)Phe-DMK]
sensitivity at trophozoite stage relative to other stages [7]: 10 times | inhibition of DPAP3 (ABP labeling) [9]: but not FPs or DPAP3 | inhibition of FPs (ABP labeling) [10]: but not FPs or DPAP3 | concentration inducing schizont arrest and a FV defect [11]: ≥ 1 µM | pharmacokinetic (PK) properties [12]: very poor

Compound: CCCCC(C(=O)COC(=O)c1c(C)cccc1C)n1cc(C2(N)CCCCC2)nn1 (stereo not shown) [ML4091]
pEC50 [1]: 5.22 | EC50Tox [2]: 12000 (3000) nM

pEC50 [1]: 6.66
Compound: CCCCC(C(=O)COc1c(F)c(F)cc(F)c1F)n1cc(C2(N)CCNCC2)nn1 (stereo not shown) [ML4162]
EC50Tox [2]: 68000 (4000) nM

pEC50 [1]: < 4.00
Compound: CCCCC(C(=O)COc1c(F)c(F)cc(F)c1F)n1cc(C2(N)CCN(C(C)=O)CC2)nn1 (stereo not shown) [ML4163]
EC50Tox [2]: > 100000 nM
